The structures appear in SMILES notation. Active and inactive are the calls of the source.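 The calls were made as follows, unless noted: active = inhibition above 20% together with a positive visual image hit; inconclusive = visual image hit but inhibition not above 20%; inactive = no visual image hit.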

Assay [1] is described as follows: inhibitors of TNFa-induced NFkB p65 translocation, primary screen, imaging, HUVEC, MLSMR starter and 10KST1 sets (AID 438).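 Also: compound added about 3h40 before a 20 min TNFalpha stimulation.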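 As to inhibition: signal is the nuclear over cytoplasmic p65 intensity ratio per well.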 Particulars: HUVEC TNFa-induced p65 nuclear translocation; cell count: measured here: nuclei count (cytotoxicity indicator), at 2.08 µM; inhibition: at 2 µM, stronger effect = higher value, 0% TNFa-plus-vehicle, 100% no-TNFa wells.
Assay [2] can be described thus: endothelial E-selectin expression blockers – imaging, HUVEC, immunofluorescence, MLSMR starter and 10KST1 sets, primary screen (AID 487;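 active = visually confirmed hit in the image check and inhibition above 20%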;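 as to inhibition: signal is fraction of cell area covered by stained E-selectin grains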;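 as to nuclei count: 100% = median nuclei count of all wells on the same plate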). Particulars: HUVEC TNFalpha-induced E-selectin immunofluorescence imaging, at 2 µM; inhibition: stronger effect = higher value; nuclei count: measured here: cell number, toxicity.
Assay [3] is described as follows: Primary imaging screen for DUSP6 inhibitors that restore phospho-Erk in transfected HeLa cells, chemical complementation (AID 609;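 active = compounds giving at least 50% inhibition in the cell-based MKP-3 phosphatase rescue imaging test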;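 as to inhibition: phospho-Erk level distribution per well compared with pooled transfected vehicle control wells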). Particulars: HeLa MKP-3 transfected, phospho-Erk imaging KS statistic, at 10 µM, cells stimulated with TPA for 15 min.
The target in assay [4] is Dual specificity protein phosphatase 6 (Homo sapiens) (UniProt Q16828). The description is as above. Conditions: HeLa MKP-3 transfected, phospho-Erk imaging KS statistic; at 10 µM; stronger effect = higher value; cells stimulated with TPA for 15 min.
The target in assay [5] is Voltage-gated potassium channel subunit beta-2 (Rattus norvegicus) (UniProt P62483). Nature of the assay: inhibitors of rat Kvbeta2 reductase activity – biochemical, NADPH fluorescence, primary screen (AID 622;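 active = fluorescence slope higher than the sample average by over 3 SD, cut at about -0.22 in these data, passing the limit was not always enough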;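 also: slope of raw intensity against log time taken from 70 to 1610 s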). Particulars: recombinant KvBeta, 4-cyanobenzaldehyde reduction, at 10 µM, stronger effect = higher value.
For assay [6] the target is unchanged. Put plainly: enhancers of rat Kvbeta2 NADPH turnover – biochemical, NADPH fluorescence, primary screen (AID 623;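 active = NADPH fluorescence slope more negative than the mean of all samples by about 3 SD, 99.7% confidence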;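 also: fluorescence intensity change per second fitted from 20 to 320 s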). Particulars: Recombinant KvBeta, NADPH fluorescence decrease slope, 10 min; at 10 µM; stronger effect = lower value.
In assay [7] the target is Alpha-2C adrenergic receptor (Homo sapiens) (UniProt P18825). Put plainly: compounds altering alpha2C-coupled GIRK flux – cell-based, HEK293 alpha2C/GIRK1/2, thallium flux, primary screen (AID 624;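 active = fluorescence slope after compound addition differing from the mean of all screened samples at 99.7% confidence, in either direction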;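 also: slope of fluorescence ratio to pre-addition baseline per second over 15 to 24 s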). Conditions: thallium flux BTC fluorescence, at 10 µM, actives lie on both sides.
A short description of assay [8]: inhibitors of larval lipid processing in zebrafish, primary screen, whole organism, PED6 fluorescence, gall bladder and intestine (AID 686;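 active = a full or partial loss of lipid-probe fluorescence in the fish gall bladder, intestine or both, judged by eye; inactive = no fluorescence loss, or compound toxic to the fish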;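 also: larvae 5 to 7 days old with five fish per well; signal comes from phospholipase A2 cleavage of quenched PED6 carried via bile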). Conditions: Zebrafish larvae PED6 lipid processing, fluorescence scoring; screened at 20 µM (by protocol). The gist of the method: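 system = live zebrafish larvae aged 5-7 days, whole organism | probe or stimulus = ingested quenched lipid PED6 at 100 nM | doses = 20 µM single dose | timing = overnight exposure | detection = fluorescence microscopy with visual scoring of gall bladder and intestine | read-out = visual per-well fluorescence inhibition score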

The nature of assay [9]: loss of swimming-algae plug formation – whole organism, Chlamydomonas reinhardtii, WT vs cilia-less mutant, absorbance, 96-well, primary screen (AID 463189;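 active = inhibition at or above 50% relative to wild type and mutant plate controls; inactive = inhibition below 50%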;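 also: 0% = wild type cc124 cells in DMSO and 100% = ciliumless bld1 mutant cells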). Conditions: Chlamydomonas reinhardtii gravitaxis, OD600 absorbance, 2 days; at 10 µM; stronger effect = higher value.
Setting [10] is: measured here: cell density z-score.
Where [11] appears, read: measured here: nuclear c-Myc green intensity z-score.
[12] abbreviates: measured here: nuclear pErk red intensity z-score, stronger effect = higher value.

Sequence of Dual specificity protein phosphatase 6 (Homo sapiens) (Q16828 whole entry, looked up): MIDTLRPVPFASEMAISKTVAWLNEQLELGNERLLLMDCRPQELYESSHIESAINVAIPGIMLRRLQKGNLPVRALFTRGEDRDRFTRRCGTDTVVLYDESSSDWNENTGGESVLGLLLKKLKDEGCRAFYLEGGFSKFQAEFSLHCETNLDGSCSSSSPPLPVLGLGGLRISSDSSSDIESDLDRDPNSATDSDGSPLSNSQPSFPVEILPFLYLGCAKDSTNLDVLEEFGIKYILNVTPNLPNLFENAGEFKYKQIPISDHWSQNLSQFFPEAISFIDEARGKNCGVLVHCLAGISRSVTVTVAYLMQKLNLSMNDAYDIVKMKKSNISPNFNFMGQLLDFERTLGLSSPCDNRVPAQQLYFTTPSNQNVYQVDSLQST
Sequence of Voltage-gated potassium channel subunit beta-2 (Rattus norvegicus) (P62483 whole entry, looked up): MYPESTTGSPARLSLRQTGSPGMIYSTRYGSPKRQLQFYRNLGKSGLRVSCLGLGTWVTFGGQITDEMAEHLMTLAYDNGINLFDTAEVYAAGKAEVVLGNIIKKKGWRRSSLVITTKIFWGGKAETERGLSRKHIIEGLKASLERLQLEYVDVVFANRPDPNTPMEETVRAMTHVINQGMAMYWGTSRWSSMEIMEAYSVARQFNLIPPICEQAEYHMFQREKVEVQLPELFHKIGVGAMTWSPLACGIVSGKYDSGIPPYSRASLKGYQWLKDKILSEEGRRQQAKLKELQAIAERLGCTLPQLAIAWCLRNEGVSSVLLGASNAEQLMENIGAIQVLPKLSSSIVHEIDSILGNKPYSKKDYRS
Sequence of Alpha-2C adrenergic receptor (Homo sapiens) (P18825 whole entry, looked up): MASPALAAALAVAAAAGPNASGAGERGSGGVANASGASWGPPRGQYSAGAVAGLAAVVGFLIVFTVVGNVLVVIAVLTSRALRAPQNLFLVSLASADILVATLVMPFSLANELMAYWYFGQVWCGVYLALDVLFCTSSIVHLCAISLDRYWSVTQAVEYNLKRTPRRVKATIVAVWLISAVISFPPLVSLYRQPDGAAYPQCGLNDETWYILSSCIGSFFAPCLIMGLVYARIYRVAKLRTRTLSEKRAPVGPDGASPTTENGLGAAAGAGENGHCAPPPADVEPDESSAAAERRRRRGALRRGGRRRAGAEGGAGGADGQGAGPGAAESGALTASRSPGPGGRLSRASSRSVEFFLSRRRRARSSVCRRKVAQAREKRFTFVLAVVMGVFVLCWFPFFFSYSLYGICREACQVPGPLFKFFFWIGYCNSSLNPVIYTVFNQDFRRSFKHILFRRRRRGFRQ

In the case of `Cc1ccc(C(=O)CSC2=C(C#N)C(c3ccco3)C3=C(CCCC3=O)N2)cc1` (stereo unspecified), the cell count in assay [1] worked out at 333. The inhibition (in general, the change of the read-out against control, counted positive when it falls) in assay [1] is -7.4% (inactive); in assay [2], -98.2% (inactive); in [4], 1.42% (inactive); in assay [9], 8.93% (inactive). Besides, the nuclei count in assay [2] amounted to 165%. For the same compound, the z-score in assay [3] (setting [10]) is 1.35; in assay [3] (setting [11]), -1.13; in [3] (setting [12]), 0.366. Also, in assay [5], the fluorescence slope was -0.449 (inactive). In addition, in assay [6], the NADPH fluorescence slope was -0.000148 (inactive). Moreover, the slope in assay [7] was 0.00654 (inactive). Moreover, in assay [8], the outcome was inactive.
Consider `CN(C)C/C(Cl)=C(\Cl)c1ccccc1`, for which the cell count in [1] amounted to 584. For the same compound, the inhibition is -0.1% (inactive) in assay [1], -20.3% (inactive) in assay [2], 4.25% (inactive) in [4] and 10.7% (inactive) in assay [9]. This compound showed a nuclei count in [2] of 159%. Also, the z-score in assay [3] (setting [10]) is -1.42; in assay [3] (setting [11]) it was -0.391; in [3] (setting [12]) it was 0.439. In addition, in assay [5], the fluorescence slope was -0.53 (inactive). Moreover, the NADPH fluorescence slope in assay [6] was -6.5e-05 (inactive). Also, the slope in assay [7] was 0.00503 (inactive). The compound was classed as inactive in assay [8].
As for `CN1C(=O)c2ccc(N(C)C)cc2C1=O`, the cell count in assay [1] worked out at 681. For the same compound, the inhibition in assay [1] is -8.8% (inactive); in assay [2], 17.3% (inactive); in assay [4] it was 3.66% (inactive); in [9], 21.8% (inactive). In [2], this compound registered a nuclei count of 175%. Besides, the figures for the z-score in assay [3] (setting [10]), in assay [3] (setting [11]) and in [3] (setting [12]) were 0.273, -0.466 and -0.534, respectively. In addition, the fluorescence slope in assay [5] was -0.479 (inactive). In assay [6], the NADPH fluorescence slope is -6.8e-05 (inactive). For the same compound, the slope in assay [7] is 0.00498 (inactive). In assay [8], the call was inactive.
As to `CSc1nc2sc3c(c2c2nnnn12)CC(C)(C)OC3`, in [1], the cell count was determined as 661. Moreover, the inhibition in assay [1] was -6.7% (inactive); in [2], -16.2% (inactive); in assay [4], -5.89% (inactive); in assay [9], 16.5% (inactive). In addition, the nuclei count in assay [2] was found to be 187%. The z-score is -1.26 in assay [3] (setting [10]), 1.03 in assay [3] (setting [11]) and 0.586 in assay [3] (setting [12]). For the same compound, in [5], the fluorescence slope was -0.496 (inactive). Moreover, the NADPH fluorescence slope in assay [6] was -6.6e-05 (inactive). Besides, the slope in assay [7] is 0.00446 (inactive). In assay [8], the result was inactive.
Consider `CC(O)Cn1ccccc1=N` (stereo unspecified), for which, in [1], the cell count came out at 352. In addition, the inhibition in assay [1] was -2% (inactive); in assay [2] it was -146% (inactive); in [4] it was -2.29% (inactive); in [9], 21.9% (inactive). Moreover, in assay [2], the nuclei count came to 105%. In addition, the figures for the z-score in assay [3] (setting [10]), in [3] (setting [11]) and in [3] (setting [12]) were 0.162, -0.0061 and 0.0768, respectively. The fluorescence slope in assay [5] is -0.293 (inactive). Besides, the NADPH fluorescence slope in [6] is 7.7e-06 (inactive). The slope in [7] is 0.00523 (inactive). Also, the compound was called inactive in [8].
Turning to `CCOC(=O)Cn1c(SC)nc2sc3c(c2c1=O)CC(C)(C)OC3`, the cell count in assay [1] amounted to 655. For the same compound, the inhibition is -7.4% (inactive) in assay [1], 1.5% (inactive) in [2], -0.159% (inactive) in [4] and -3.53% (inactive) in assay [9]. Moreover, the nuclei count in assay [2] worked out at 179%. In addition, the results for the z-score in [3] (setting [10]), in assay [3] (setting [11]) and in [3] (setting [12]) were 1.23, -1.44 and -0.342, respectively. Also, the fluorescence slope in assay [5] was -0.459 (inactive). In addition, the NADPH fluorescence slope in assay [6] was -0.000276 (inactive). Further, the slope in assay [7] was 0.00508 (inactive). Moreover, in assay [8], the outcome was inactive.
Consider `COC(=O)c1sc(NC(C)=O)c(C(=O)OC)c1C`, for which the cell count in assay [1] is 633. The inhibition in assay [1] was -13.3% (inactive); in assay [2], 4.8% (inactive); in assay [4] it was 6.04% (inactive); in assay [9] it was -1.51% (inactive). In [2], this compound showed a nuclei count of 154%. The z-score in [3] (setting [10]) is 1.36; in assay [3] (setting [11]), -0.117; in assay [3] (setting [12]) it was -1.37. For the same compound, the fluorescence slope in assay [5] was -0.516 (inactive). Also, the NADPH fluorescence slope in [6] is -9.3e-05 (inactive). In addition, the slope in assay [7] is 0.00594 (inactive). The compound was called inactive in assay [8].

For the origin of these results see PubChem BioAssay.
